# Rows were chosen to be rich in hits. Some 2.8% of all compounds tested hit in one or more screens of this group.
# SIRT5 block – blocks human SIRT5 desuccinylation of peptide. Q9NXA8. Purified SirT5, succinyl-peptide AMC, trypsin-coupled fluorescence. inhibition, % at 15 µM. actives 1.1% (n = 330,000); in the data active = inhibition above about 15%; inconclusive = no clear call, values can overlap the other calls
# DENV2 CPE rescue – DENV2-induced cell death inhibition. DENV2-infected cells, cytopathic effect rescue, plate reader. CPE inhibition, % at 9.99 µM. actives 1.7% (n = 350,000). AID 651640; in the data active = CPE inhibition above about 20%, passing the limit was not always enough; inconclusive = no clear call, values can overlap the other calls; tested in BHK-21 cells;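 also: 0% = median of neutral control wells and 100% = median of positive control wells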
# E-sel inducer – E-selectin induction on HUVECs; P16581; HUVEC E-selectin immunofluorescence imaging; normalized: neutral wells 0, TNF-alpha wells 100; activation, % at 7.58 µM; actives 0.37% (n = 260,000); AID 686992;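 active = mean E-selectin-positive cell signal at least 10% of the positive control, reached in at least 60% of replicates, without over 20% cell loss; inconclusive = no rule given, readout overlaps actives, possibly toxicity-flagged; inactive = the rest, including those meeting only one limit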
# Target sequence (P16581 whole entry, looked up): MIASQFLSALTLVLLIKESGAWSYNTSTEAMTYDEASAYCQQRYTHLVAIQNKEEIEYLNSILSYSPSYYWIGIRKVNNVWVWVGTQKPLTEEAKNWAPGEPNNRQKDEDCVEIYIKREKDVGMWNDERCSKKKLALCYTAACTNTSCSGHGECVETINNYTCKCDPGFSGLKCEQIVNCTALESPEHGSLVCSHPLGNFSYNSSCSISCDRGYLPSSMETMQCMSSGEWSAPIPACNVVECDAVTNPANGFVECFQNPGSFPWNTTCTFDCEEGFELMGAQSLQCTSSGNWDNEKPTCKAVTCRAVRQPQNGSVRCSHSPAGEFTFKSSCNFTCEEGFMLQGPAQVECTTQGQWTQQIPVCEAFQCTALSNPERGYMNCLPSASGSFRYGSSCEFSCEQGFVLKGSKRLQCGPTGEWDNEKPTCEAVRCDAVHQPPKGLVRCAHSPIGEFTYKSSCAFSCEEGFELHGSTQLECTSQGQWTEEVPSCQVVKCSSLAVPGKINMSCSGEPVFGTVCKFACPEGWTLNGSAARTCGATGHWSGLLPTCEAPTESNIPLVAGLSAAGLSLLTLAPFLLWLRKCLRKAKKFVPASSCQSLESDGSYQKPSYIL
#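 Material: HUVEC primary endothelial cells; Amount: 3,000 cells per well; Dosing: single concentration; Medium: EGM-2 growth medium on 0.1% gelatin-coated wells; Read-out basis: percent E-selectin-positive cells; Signal: immunofluorescence imaging; Control set: TNF-alpha, DMSO.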
# * hit, by the source's call; u = inconclusive; x = no result given.
SMILES,SIRT5 block,DENV2 CPE rescue,E-sel inducer
Cc1noc(C)c1NC(=O)Nc1ccc2c(c1)C(=O)N([C@H](C)CO)C[C@H](C)[C@H](CN(C)Cc1ccc(Cl)c(Cl)c1)OCCCC[C@@H](C)O2,4,35*,0
CCOC(=O)C[C@H]1c2ccccc2S(=O)(=O)N1c1ccccc1,x,37*,1
Cn1c(=N)n(CC(=O)c2ccc(F)cc2)c2ccccc21,0,-6,0
Cc1ccc(S(=O)(=O)Nc2ccc3c(c2)CC(=O)N([C@H](C)CO)C[C@@H](C)[C@H](CN(C)CC2CCCCC2)O3)cc1,10,8,1
CCN1CCN(CC(=O)Nc2nc3ccc(C)cc3s2)CC1,3,25*,x
C/[N+]([O-])=C\CC(=O)c1ccc(-c2ccccc2)cc1,-3,-6,0
COCC#Cc1ccc2c(c1)O[C@@H](CN(C)Cc1ccc(F)cc1)[C@@H](C)CN([C@H](C)CO)S2(=O)=O,10,11,0
NC(=O)[C@@H]1CC2(CC(c3cccc(NC(=O)COc4ccc(Cl)cc4)c3)=NO2)CN1C(=O)c1ccccc1 (some centres undefined),5,66*,0
O=C(O)CC1(O)C(=O)N(Cc2ccccc2)c2ccccc21 (centres undefined),2,12,-3
CC(C)C#Cc1ccc2c(c1)O[C@H](CN(C)S(=O)(=O)c1cn(C)cn1)[C@@H](C)CN([C@@H](C)CO)S2(=O)=O,-2,-2,0
CC1CCOC(c2coc3ccccc3c2=O)O1 (centres undefined),-4,33*,x
O=C(NC[C@H]1CC[C@H]2[C@H](CN2C(=O)CN2CCOCC2)O1)NC1CCCCC1,-4,0,x
Cc1cc2c(=O)n(C)c(SCC(=O)Nc3cccc(F)c3)nc2s1,-6,2,x
O=C1CCCC(c2ccccc2)N1 (centres undefined),x,60*,x
COc1ccc(C#Cc2cnc3c(c2)C(=O)N([C@@H](C)CO)C[C@@H](C)[C@H](CN(C)C(=O)Nc2cccc(OC)c2)O3)cc1,x,x,1
S=C(SSC(=S)N1CCOCC1)N1CCOCC1,-2,24*,0
CNC[C@@H]1Oc2c(NS(=O)(=O)c3cccs3)cccc2C(=O)N([C@@H](C)CO)C[C@H]1C,6,-15,0
CCc1cc(=O)oc2cc(C)cc(OC(C)C(=O)NCCCN3CCCC3=O)c12 (centres undefined),-1,5,4
CC(C)=NNC(=O)CN1C(=O)NC2NC(=O)NC21 (centres undefined),2,34*,x
CC(C)(C)OC(=O)N(CCc1ccccc1)Cc1ccccc1OCc1cccc(NC(=O)C2CCCC2)c1,29*,-14,-2
C[C@H]1CN([C@@H](C)CO)S(=O)(=O)c2ccc(C#CCN(C)C)cc2O[C@H]1CN(C)Cc1ccccc1,-5,-2,0
O=C(NCc1ccccc1)[C@@]1(Cc2ccccc2)COC(c2ccc(OCCCO)cc2)=N1,2,2,x
Cc1noc(C)c1S(=O)(=O)Nc1ccc2c(c1)CC(=O)N([C@H](C)CO)C[C@H](C)[C@H](CN(C)Cc1ccc(C(=O)Nc3ccccc3N)cc1)O2,6,-7,x
CCOC(=O)N1CCC(NC(=O)c2ccccc2C(=O)O)CC1,-3,4,0
COc1cccc(CNC(=O)C[C@H]2CC[C@@H](NS(=O)(=O)c3ccccc3OC)[C@@H](CO)O2)c1,-3,2,1
SMILES,SIRT5 block,DENV2 CPE rescue,E-sel inducer
N#Cc1cccc(-c2ccc([C@H]3[C@@H](CO)N4CCCCN(S(=O)(=O)c5ccccc5)C[C@H]34)cc2)c1,18*,4,0
Cc1ccccc1OCCSc1nc2ccccc2n1CCC(=O)O,0,-1,x
COCC(=O)N1CC2(CN(C(=O)NC(C)C)C2)c2c(n(C)c3cc(OC)ccc23)[C@H]1CO,x,17,1
CN1CCN(S(=O)(=O)c2ccc3ccccc3c2)CC1,x,15,0
O=[N+]([O-])c1ccccc1Oc1ccc(C(F)(F)F)cn1,-4,-9,x
C=CC[C@H](CC(=O)N(CCO)Cc1ccccc1)C(=O)N[C@H](COC(=O)[C@H](CC=C)CC(=O)OC(C)(C)C)Cc1ccccc1,x,x,0
CS(=O)(=O)N1c2ccccc2[C@]2([C@@]34C[C@H]5C(=O)N[C@@H](Cc6ccccc6)C(=O)N5[C@@H]3N(S(C)(=O)=O)c3ccccc34)C[C@H]3C(=O)N[C@@H](Cc4ccccc4)C(=O)N3[C@H]12,33*,-11,0
COc1ccc(CN(C)C[C@H]2Oc3ccc(NC(=O)C4CC4)cc3CC(=O)N([C@@H](C)CO)C[C@@H]2C)cc1,-2,-6,0
O=C(Nc1cccc(F)c1)N1CC(=O)N2[C@H](CO)[C@@H](c3ccc(C#CCC4CCCC4)cc3)[C@@H]2C1,2,-10,-1
COC(=O)C1=C(C)N(Cc2ccc(Cl)cc2)C(=S)NC1c1cccc(Br)c1 (centres undefined),-1,-10,1
CNC(=O)C[C@H]1CC[C@H]2[C@H](COc3ccc(NC(=O)c4ccc(F)c(F)c4)cc3C(=O)N2C)O1,11,u,0
O=C(C[C@H]1C=C[C@@H](NS(=O)(=O)c2ccc(F)cc2)[C@H](CO)O1)NCc1ccccc1F,5,-4,-1

# From PubChem
